Converted amounts (≈) assume the structure as drawn.
Key:
SF-268 [1] = assay: Cytotoxicity against human SF268 cells; assay type: functional, cell-based
In short: (§1)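 Monolayer cell survival and proliferation assay run across a panel of 36 human tumor cell lines, with IC50 determined from the resulting growth data.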

HT-29 [2] = assay: Cytotoxicity against human HT-29 cells; assay type: functional, cell-based
In short: (§2)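 Monolayer cell survival and proliferation assay, run within a panel of 36 human tumor cell lines; IC50 determined per cell line.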

[3] = Cytotoxicity against human HNXF 536L cells; assay type: functional, cell-based; in short: as §2
[4] = Cytotoxicity against human MEXF 276L cells; assay type: functional, cell-based; details: MEXF276L; in short: as §1
[5] = Cytotoxicity against human MEXF 394NL cells; assay type: functional, cell-based; in short: as §1
[6] = Cytotoxicity against human MEXF 462NL cells; assay type: functional, cell-based; in short: as §1
[7] = Cytotoxicity against human OVXF 899L cells; assay type: functional, cell-based; in short: as §1
PANC-1 [8] = assay: Cytotoxicity against human PANC1 cells; assay type: functional, cell-based; in short: as §1
[9] = Cytotoxicity against human BXF 1218L cells at 0.001 ug/ml relative to control; assay type: functional
[10] = Cytotoxicity against human HNXF 536L cells at 0.001 ug/ml relative to control; assay type: functional
[11] = Cytotoxicity against human LXFA 629L cells at 0.001 ug/ml relative to control; assay type: functional
NCI-H460 [12] = assay: Cytotoxicity against human H460 cells at 0.001 ug/ml relative to control; assay type: functional
[13] = Cytotoxicity against human OVXF 1619L cells at 0.001 ug/ml relative to control; assay type: functional
[14] = Cytotoxicity against human PAXF 1657L cells at 0.001 ug/ml relative to control; assay type: functional
[15] = Cytotoxicity against human PC3M cells at 0.001 ug/ml relative to control; assay type: functional, PC-3M
[16] = Cytotoxicity against human RXF 393NL cells at 0.001 ug/ml relative to control; assay type: functional
[17] = Cytotoxicity against human HNXF 536L cells at 0.01 ug/ml relative to control; assay type: functional
[18] = Cytotoxicity against human LXFA 526L cells at 0.01 ug/ml relative to control; assay type: functional
[19] = Cytotoxicity against human LXFL 529L cells at 0.01 ug/ml relative to control; assay type: functional
[20] = Cytotoxicity against human MAXF 401NL cells at 0.01 ug/ml relative to control; assay type: functional
[21] = Cytotoxicity against human MEXF 394NL cells at 0.01 ug/ml relative to control; assay type: functional
[22] = Cytotoxicity against human MEXF 462NL cells at 0.01 ug/ml relative to control; assay type: functional
[23] = Cytotoxicity against human PAXF 1657L cells at 0.01 ug/ml relative to control; assay type: functional
PANC-1 [24] = assay: Cytotoxicity against human PANC1 cells at 0.01 ug/ml relative to control; assay type: functional
[25] = Cytotoxicity against human PC3M cells at 0.01 ug/ml relative to control; assay type: functional, PC-3M
[26] = Cytotoxicity against human LXFA 289L cells at 0.1 ug/ml relative to control; assay type: functional
[27] = Cytotoxicity against human LXFA 526L cells at 0.1 ug/ml relative to control; assay type: functional
[28] = Cytotoxicity against human LXFL 529L cells at 0.1 ug/ml relative to control; assay type: functional
[29] = Cytotoxicity against human OVXF 899L cells at 0.1 ug/ml relative to control; assay type: functional
OVCAR-3 = assay: Cytotoxicity against human OVCAR3 cells at 0.1 ug/ml relative to control; assay type: functional
[30] = Cytotoxicity against human PAXF 1657L cells at 0.1 ug/ml relative to control; assay type: functional
CWR22R = assay: Cytotoxicity against human 22Rv1 cells at 0.1 ug/ml relative to control; assay type: functional
DU-145 = assay: Cytotoxicity against human DU145 cells at 0.1 ug/ml relative to control; assay type: functional
[31] = Cytotoxicity against human PXF 1752L cells at 0.1 ug/ml relative to control; assay type: functional
[32] = Cytotoxicity against human CNXF 498NL cells at 1 ug/ml relative to control; assay type: functional
[33] = Cytotoxicity against human LXFL 1121L cells at 1 ug/ml relative to control; assay type: functional
[34] = Cytotoxicity against human LXFA 526L cells at 1 ug/ml relative to control; assay type: functional
[35] = Cytotoxicity against human MEXF 462NL cells at 1 ug/ml relative to control; assay type: functional
[36] = Cytotoxicity against human PC3M cells at 1 ug/ml relative to control; assay type: functional, PC-3M
[37] = Cytotoxicity against human RXF 944L cells at 1 ug/ml relative to control; assay type: functional
[38] = Cytotoxicity against human UXF 1138L cells at 1 ug/ml relative to control; assay type: functional
T-24 = assay: Cytotoxicity against human T24 cells at 10 ug/ml relative to control; assay type: functional
[39] = Cytotoxicity against human CNXF 498NL cells at 10 ug/ml relative to control; assay type: functional
SF-268 [40] = assay: Cytotoxicity against human SF268 cells at 10 ug/ml relative to control; assay type: functional
HCT-116 = assay: Cytotoxicity against human HCT116 cells at 10 ug/ml relative to control; assay type: functional
HT-29 [41] = assay: Cytotoxicity against human HT-29 cells at 10 ug/ml relative to control; assay type: functional
NCI-H460 [42] = assay: Cytotoxicity against human H460 cells at 10 ug/ml relative to control; assay type: functional
[43] = Cytotoxicity against human MAXF 401NL cells at 10 ug/ml relative to control; assay type: functional
MCF7 = assay: Cytotoxicity against human MCF7 cells at 10 ug/ml relative to control; assay type: functional
[44] = Cytotoxicity against human OVXF 1619L cells at 10 ug/ml relative to control; assay type: functional

SMILES: C=C1[C@@H](O)[C@H]2O[C@@]2(C[C@H]2C(C)=CC[C@H]3C(C)(C)CCC[C@]23C)[C@@H](O)[C@H]1O [EPOXYPHOLAMIN D]
- IC50 (SF-268 [1]): 10.4 µM
- IC70 (SF-268 [1]): 5.62 µg/mL (≈ 15.5 µM)
- IC90 (SF-268 [1]): 8.36 µg/mL (≈ 23.1 µM)
- IC50 (HT-29 [2]): 10.8 µM
- IC70 (HT-29 [2]): 5.73 µg/mL (≈ 15.8 µM)
- IC90 (HT-29 [2]): 8.41 µg/mL (≈ 23.2 µM)
- IC50 [3]: 7.92 µM
- IC70 [3]: 5 µg/mL (≈ 13.8 µM)
- IC90 [3]: 8.7 µg/mL (≈ 24 µM)
- IC50 [4]: 4.69 µM
- IC70 [4]: 5.54 µg/mL (≈ 15.3 µM)
- IC90 [4]: 18.1 µg/mL (≈ 49.8 µM)
- IC50 [5]: 6.76 µM
- IC70 [5]: 4.64 µg/mL (≈ 12.8 µM)
- IC90 [5]: 8.8 µg/mL (≈ 24.3 µM)
- IC50 [6]: 5.79 µM
- IC70 [6]: 4.77 µg/mL (≈ 13.2 µM)
- IC90 [6]: 10.9 µg/mL (≈ 30 µM)
- IC50 [7]: 8.19 µM
- IC70 [7]: 5.62 µg/mL (≈ 15.5 µM)
- IC90 [7]: 10.7 µg/mL (≈ 29.4 µM)
- IC50 (PANC-1 [8]): 5.43 µM
- IC70 (PANC-1 [8]): 4.2 µg/mL (≈ 11.6 µM)
- IC90 (PANC-1 [8]): 8.93 µg/mL (≈ 24.6 µM)
- Activity [9]: 106%
- Activity [10]: 79%
- Activity [11]: 96%
- Activity (NCI-H460 [12]): 107%
- Activity [13]: 122%
- Activity [14]: 100%
- Activity [15]: 120%
- Activity [16]: 98%
- Activity [17]: 76%
- Activity [18]: 104%
- Activity [19]: 99%
- Activity [20]: 110%
- Activity [21]: 85%
- Activity [22]: 122%
- Activity [23]: 103%
- Activity (PANC-1 [24]): 92%
- Activity [25]: 101%
- Activity [26]: 106%
- Activity [27]: 115%
- Activity [28]: 100%
- Activity [29]: 97%
- Activity (OVCAR-3): 91%
- Activity [30]: 92%
- Activity (CWR22R): 90%
- Activity (DU-145): 88%
- Activity [31]: 95%
- Activity [32]: 55%
- Activity [33]: 97%
- Activity [34]: 119%
- Activity [35]: 68%
- Activity [36]: 18%
- Activity [37]: 102%
- Activity [38]: 72%
- Activity (T-24): 7%
- Activity [39]: 4%
- Activity (SF-268 [40]): 1%
- Activity (HCT-116): 4%
- Activity (HT-29 [41]): 1%
- Activity (NCI-H460 [42]): 3%
- Activity [43]: 12%
- Activity (MCF7): 5%
- Activity [44]: 10%
